# ChEMBL document CHEMBL4342502, “Synthesis and Antichlamydial Activity of Molecules Based on Dysregulators of Cylindrical Proteases” (J Med Chem, 2020)
# Active and inactive are the calls of the source. The calls are words filed in the database; no cut-off is given here.
# What was measured:
# Cryptococcus neoformans = assay: Antifungal activity against Cryptococcus neoformans var. grubii H99 ATCC […] as fungal growth inhibition at 32 ug/ml measured after 16 hrs by broth microdilution method; format: functional, organism-based; details: var. grubii H99 ATCC 208821
# Candida albicans = assay: Antifungal activity against Candida albicans ATCC 90028 assessed as fungal growth inhibition at 32 ug/ml measured after 16 hrs by broth microdilution method; format: functional, organism-based
# [1] = Hepatic intrinsic clearance in human liver microsomes at 1 ug/ml measured per kg body weight up to 60 mins by LC-MS/MS analysis; format: ADME, Microsome; details: 1 h
# Acinetobacter baumannii = assay: Antibacterial activity against Acinetobacter baumannii ATCC 19606 assessed as bacterial growth inhibition at 32 ug/ml measured after 16 hrs by broth microdilution method; format: functional, organism-based; details: ATCC 19606 = CIP 70.34 = JCM 6841
# Escherichia coli [2] = assay: Antibacterial activity against Escherichia coli K12 assessed as bacterial death up to 256 ug/ml measured after 16 hrs by broth microdilution method; format: functional, organism-based; details: K-12
# Procedure, shortened: (§1)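 Broth microdilution in Mueller Hinton broth, triplicate. Direct colony suspension at 1.5 x 10^8 CFU/mL diluted to ~10^5 CFU/mL. Serial dilutions made from DMSO stocks at 1 mg/mL; vancomycin positive control, blank medium negative control. Incubated 16 h at optimum temperature. MIC is the lowest concentration without visible growth at 600 nm; mean of triplicate determinations.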
# Klebsiella pneumoniae = assay: Antibacterial activity against Klebsiella pneumoniae ATCC 700603 assessed as bacterial growth inhibition at 32 ug/ml measured after 16 hrs by broth microdilution method; format: functional, organism-based
# [3] = Intrinsic clearance in human liver microsomes at 1 ug/ml measured per mg protein up to 60 mins by LC-MS/MS analysis; format: ADME, Microsome
# Procedure, shortened: (§2)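 Human liver microsomes (1.0 mg/mL protein) in 100 mM phosphate pH 7.4 with 10 mM MgCl2 and 2 mM NADPH, preincubated 10 min at 37 °C. Reaction started with compound at 1 μg/mL. Sampled at 0, 5, 15, 20, 30, 45 and 60 min and quenched in methanol with internal standard. Controls: no NADPH (negative), testosterone (positive). Analysed by LC-MS/MS, triplicate.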
# Staphylococcus aureus [4] = assay: Antibacterial activity against Staphylococcus aureus JE2 assessed as bacterial death up to 256 ug/ml measured after 16 hrs by broth microdilution method; format: functional, organism-based; procedure, shortened: as §1
# Escherichia coli [5] = assay: Antibacterial activity against Escherichia coli K12 assessed as bacterial growth inhibition at 32 ug/ml measured after 16 hrs by broth microdilution method; format: functional, organism-based; details: K-12; procedure, shortened: as §1
# [6] = Half life in human liver microsomes at 1 ug/ml measured up to 60 mins by LC-MS/MS analysis; format: ADME, Microsome; procedure, shortened: as §2
# Chlamydia trachomatis [7] = assay: Anti-chlamydial activity against Chlamydia trachomatis Serovar LGV-L2 infected in Hep2 cells assessed as reduction in chlamydial infectivity by measuring decrease in inclusion forming units at 50 ug/ml treated at 8 hrs post-infection and 24 hrs later re-infecting fresh Hep2 cells monolayer with infected cells and measured at 24 hrs post re-infection by immunofluorescence staining based microscopy analysis; format: functional, organism-based
# Procedure, shortened: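 HEp-2 cells in DMEM with 10% FBS, infected with C. trachomatis L2 at MOI 1. Compounds added 8 hpi in triplicate; DMSO stocks at 50 mg/mL. At 24 hpi lysates collected in sucrose storage medium, frozen at −80 °C, and used to infect fresh HEp-2 monolayers in 10-fold dilutions. After 24 h, stained with goat anti-MOMP and Alexa488 secondary. Inclusions counted in 15 fields at 20x; IFU = mean count per field corrected for dilution.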
# Staphylococcus aureus [8] = assay: Antibacterial activity against Staphylococcus aureus JE2 assessed as bacterial growth inhibition at 32 ug/ml measured after 16 hrs by broth microdilution method; format: functional, organism-based; procedure, shortened: as §1
# Chlamydia trachomatis [9] = assay: Anti-chlamydial activity against Chlamydia trachomatis Serovar LGV-L2 infected in Hep2 cells assessed as inhibition of chlamydial inclusion at 50 ug/ml treated at 8 hrs post infection and measured at 24 hrs post-infection by immunofluorescence assay; format: functional, organism-based
# Procedure, shortened: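 HEp-2 cells infected with C. trachomatis serovar L2. Compounds at 50 μg/mL added 8 hpi; inclusion number and size assessed by immunofluorescence at 24 hpi against untreated cells. Cell morphology and viability checked by phase-contrast microscopy.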
# [10] = Stability of compound in human liver microsomes at 1 ug/ml measured up to 60 mins in absence of NADPH by LC-MS/MS analysis; format: ADME, Microsome; details: 1 h; procedure, shortened: as §2
# [11] = Drug metabolism in human liver microsomes assessed as amount of drug modified at 1 ug/ml […] in presence of NADPH by LC-MS/MS analysis; format: ADME, Microsome; details: read-out: Drug metabolism
# Pseudomonas aeruginosa = assay: Antibacterial activity against Pseudomonas aeruginosa ATCC 27853 assessed as bacterial growth inhibition at 32 ug/ml measured after 16 hrs by broth microdilution method; format: functional, organism-based
# Escherichia coli [12] = assay: Antibacterial activity against Escherichia coli ATCC 25922 assessed as bacterial growth inhibition at 32 ug/ml measured after 16 hrs by broth microdilution method; format: functional, organism-based
# Staphylococcus aureus [13] = assay: Antibacterial activity against methicillin-resistant Staphylococcus aureus ATCC 43300 assessed as bacterial growth inhibition at 32 ug/ml measured after 16 hrs by broth microdilution method; format: functional, organism-based
# Haemophilus influenzae = assay: Antimicrobial activity against Haemophilus influenzae H2192 assessed as bacterial growth inhibition measured after 18 to 20 hrs; format: functional
# Neisseria meningitidis = assay: Antimicrobial activity against Neisseria meningitidis MC58 assessed as bacterial growth inhibition measured after 18 to 20 hrs; format: functional
# Chlamydia trachomatis [14] = assay: Activation of recombinant Chlamydia trachomatis Serovar LGV-L2 C-terminal 6xhis-tagged ClpP1/ClpP2 dimer expressed in Escherichia coli assessed as induction of casein degradation at 0.1 to 1 uM using FITC-labelled casein as substrate pretreated with enzyme for 30 mins followed by substrate addition and measured every 3 mins for 3 hrs in absence of AAA+ chaperone by fluorescence based tecan-plate reader assay
# Procedure, shortened: (§3)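 Recombinant C-terminal His6-tagged ClpP, expressed in a clpAPX-null E. coli strain and purified (mammalian ClpP without mitochondrial signal, codon-optimized). ClpP at 1 or 0.1 μM (E. coli), 1 μM (human, mouse) or 6 μM (chlamydial ClpP1 and ClpP2) preincubated with compound or DMSO, 30 min, 32 °C, in HEPES pH 7.6/KCl/MgCl2/DTT/glycerol buffer. 20 μM FITC-casein then added. Fluorescence (ex 490/em 525 nm) read every 3 min for 3 h. At least three runs on at least two protein preparations.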
# [15] = target: ATP-dependent Clp protease proteolytic subunit (Escherichia coli (strain K12)) (UniProt P0A6G7); assay: Activation of recombinant Escherichia coli ClpP assessed as induction of casein degradation at 0.1 to 1 uM using FITC-labelled casein as substrate pretreated with enzyme for 30 mins followed by substrate addition and measured every 3 mins for 3 hrs in absence of AAA+ chaperone by fluorescence based tecan-plate reader assay; procedure, shortened: as §3
# Sequence of ATP-dependent Clp protease proteolytic subunit (Escherichia coli (strain K12)) (P0A6G7 whole entry): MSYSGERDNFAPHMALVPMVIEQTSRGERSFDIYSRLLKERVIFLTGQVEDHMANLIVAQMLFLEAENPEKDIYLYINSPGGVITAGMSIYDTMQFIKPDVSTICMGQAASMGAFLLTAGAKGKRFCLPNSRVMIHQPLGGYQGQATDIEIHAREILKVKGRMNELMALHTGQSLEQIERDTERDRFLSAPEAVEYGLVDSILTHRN
# Chlamydia trachomatis [16] = assay: Activation of recombinant Chlamydia trachomatis Serovar LGV-L2 C-terminal 6xhis-tagged ClpP2 expressed in Escherichia coli assessed as induction of casein degradation at 0.1 to 1 uM using FITC-labelled casein as substrate pretreated with enzyme for 30 mins followed by substrate addition and measured every 3 mins for 3 hrs in absence of AAA+ chaperone by fluorescence based tecan-plate reader assay; procedure, shortened: as §3
# [17] = Activation of recombinant human C-terminal 6xHis-tagged ClpP expressed in Escherichia coli assessed as induction of casein degradation at 0.1 to 1 uM using FITC-labelled casein as substrate pretreated with enzyme for 30 mins followed by substrate addition and measured every 3 mins for 3 hrs in absence of AAA+ chaperone by fluorescence based tecan-plate reader assay; procedure, shortened: as §3
# [18] = Activation of recombinant mouse C-terminal 6xHis-tagged ClpP expressed in Escherichia coli assessed as induction of casein degradation at 0.1 to 1 uM using FITC-labelled casein as substrate pretreated with enzyme for 30 mins followed by substrate addition and measured every 3 mins for 3 hrs in absence of AAA+ chaperone by fluorescence based tecan-plate reader assay; procedure, shortened: as §3
# Chlamydia trachomatis [19] = assay: Activation of recombinant Chlamydia trachomatis Serovar LGV-L2 C-terminal 6xhis-tagged ClpP1 expressed in Escherichia coli assessed as induction of casein degradation at 0.1 to 1 uM using FITC-labelled casein as substrate pretreated with enzyme for 30 mins followed by substrate addition and measured every 3 mins for 3 hrs in absence chaperone by fluorescence based tecan-plate reader assay; procedure, shortened: as §3
# HaCaT = assay: Cytotoxicity against immortal human HaCaT cells assessed as reduction in cell viability at 50 ug/ml after 24 hrs by CCK-8 assay; format: cell-based
# Procedure, shortened: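 HeLa 229 and HaCaT cells in DMEM with 10% FBS and 1% penicillin/streptomycin, 37 °C, 5% CO2, seeded at 5000 cells/well. Next day treated with 50 μg/mL in triplicate, with matching DMSO controls. After 24 h, CCK-8 added for 2 h; corrected absorbance read at 450 nm.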
# [20] = Stability of the compound in simulated gastric fluid at 50 uM and pH 1.2 at 37 degree C measured up to 120 mins by HPLC-ESI/MS analysis; details: simulated gi fluid, pH 1.2, 2 h
# [21] = Stability of compound in mouse pre-heated plasma at 50 uM incubated up to 120 mins by HPLC-ESI/MS analysis; format: ADME, cell-free; details: 2 h
# Procedure, shortened: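 Compounds from 2.5 mM DMSO stocks incubated at 50 μM final in mouse plasma diluted to 80% with PBS, preheated, 37 °C, shaking. Sampled at 0, 15, 30, 60, 90 and 120 min and quenched with cold acetonitrile. Centrifuged; supernatant analysed by HPLC-ESI-MS. Peak area reported relative to time zero. Enalapril positive control; triplicate.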
Structure (SMILES),inhibition (Cryptococcus neoformans),inhibition (Candida albicans),CLH [1] [mL/min/kg],inhibition (Acinetobacter baumannii),Activity (Escherichia coli [2]),inhibition (Klebsiella pneumoniae),Activity (Staphylococcus aureus [4]),inhibition (Escherichia coli [5]),inhibition (Chlamydia trachomatis [7]),inhibition (Staphylococcus aureus [8]),inhibition (Chlamydia trachomatis [9]),Stability [10],"metabolised at 10 min, 1 ug/ml [11] [%]",inhibition (Pseudomonas aeruginosa),inhibition (Escherichia coli [12]),inhibition (Staphylococcus aureus [13]),Activity [15],Activity [17],Activity [18],Activity (HaCaT),also measured
CC(C)(C(=O)NCCOc1ccccc1)S(=O)(=O)c1ccc(C(F)(F)F)cn1,inactive,inactive,1460,inactive,inactive,inactive,inactive,inactive,Active,inactive,Active,Stable,90,inactive,inactive,inactive,–,–,–,–,"microsomal intrinsic clearance ([3]; microsomes, 1 h): 185.6 µL/min; t1/2 ([6]; microsomes, 1 h): 3.73 min"
CC(C)(C(=O)NCCSc1ccccc1Cl)S(=O)(=O)c1ccc(C(F)(F)F)cn1,–,–,–,–,–,–,–,–,–,–,Active,–,–,–,–,–,–,–,–,–,Activity (Haemophilus influenzae): 32 µg/mL; Activity (Neisseria meningitidis): 64 µg/mL
CC(C)(C(=O)NCCCc1ccccc1)S(=O)(=O)c1ccccc1,inactive,inactive,–,inactive,–,inactive,–,inactive,–,inactive,inactive,–,–,inactive,inactive,inactive,inactive,Not Active,Not Active,–,Activity (Chlamydia trachomatis [14]): Active; Activity (Chlamydia trachomatis [16]): Active; Activity (Chlamydia trachomatis [19]): Active
CC(C)(C(=O)N1CCN(c2ccc(Cl)c(Cl)c2)CC1)S(=O)(=O)c1ccc(C(F)(F)F)cn1,inactive,inactive,874,inactive,inactive,inactive,inactive,inactive,Active,inactive,Active,Stable,90,inactive,inactive,inactive,–,–,–,Non-Toxic,"microsomal CLint at 1 ug/ml ([3]; liver microsomes, read-out: CLH): 112 µL/min/mg; half-life at 1 ug/ml ([6]; liver microsomes): 6.25 min; Stability [20]: Stable; Stability [21]: Stable"
Cc1ccc(CN2CCN(C(=O)C(C)(C)S(=O)(=O)c3ccc(C(F)(F)F)cn3)CC2)cc1,inactive,inactive,–,inactive,inactive,inactive,inactive,inactive,–,inactive,Active,–,–,inactive,inactive,inactive,–,–,–,Non-Toxic,–
CC(C)(C(=O)NCCSc1ccc(Cl)cc1)S(=O)(=O)c1ccccc1,inactive,inactive,–,inactive,–,inactive,–,inactive,–,inactive,inactive,–,–,inactive,inactive,inactive,inactive,Not Active,Not Active,–,–
